# Where “and” joins values, the source holds several entries; their conditions need not be identical. Equal values may be shown once. The campaign covered roughly 360,000 compounds. About 3,600 (1%) were called active. This is one part of a sample in which actives are shown more often than they occur.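 The calls were made as follows: active = activation above the mean activation of all test compounds in the run plus 3 SD (cut at about 38% in these data); inactive = the rest.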
# Target: Trace amine-associated receptor 1 (Homo sapiens) (UniProt Q96RJ0)
# Assay: activators of TAAR1 calcium mobilization – Fluo-8 calcium fluorescence, CHO RD-HGA16 cells, primary screen (AID 624467)
# Details: CHO RD-HGA16 TAAR1, Fluo-8 calcium fluorescence; at 3 µM; hits give high values; vehicle wells 0%, saturating PEA agonist 100%
# Method in brief: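 Signal – calcium-sensitive Fluo-8 signal, excitation 470-495, emission 515-575 nm · System – RD-HGA16 (CHO) cells co-expressing Gα16 and hTAAR1 · Incubation – 17-24 h seeding, 75 min 37 °C dye, 30 min RT · Compound dosing – 3 µM single concentration · Repeats – no replicates (n 1)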
# Sequence of Trace amine-associated receptor 1 (Homo sapiens) (Q96RJ0 whole entry, looked up): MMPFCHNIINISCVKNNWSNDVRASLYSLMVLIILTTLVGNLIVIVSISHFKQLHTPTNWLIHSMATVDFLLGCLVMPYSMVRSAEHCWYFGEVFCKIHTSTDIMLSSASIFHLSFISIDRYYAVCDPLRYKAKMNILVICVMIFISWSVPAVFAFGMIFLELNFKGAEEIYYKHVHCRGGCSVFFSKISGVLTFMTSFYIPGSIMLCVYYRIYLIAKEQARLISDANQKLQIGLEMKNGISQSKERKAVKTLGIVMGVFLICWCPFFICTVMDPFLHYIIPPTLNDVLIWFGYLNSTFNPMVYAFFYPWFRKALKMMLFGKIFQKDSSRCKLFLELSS
row,SMILES,activation
1,Cc1ccsc1C(=O)NNC(=O)COc1ccc(Br)cc1,1.12% (inactive)
2,CCN(CC)C(=O)CCC(=O)Nc1ccc(C(=O)OC)cc1,4.26% (inactive)
3,CC(C)CCNC(=O)Cn1c(=O)oc2cc(S(=O)(=O)N3CC(C)CC(C)C3)ccc21 (centres undefined),4.15% (inactive)
4,CC1CCc2sc(C(=O)N/N=C/C3CCCCC3)cc2C1 (centres undefined),5.23% (inactive)
5,Cc1ccc(C(=O)CCC(=O)N(C)CC(=O)Nc2c(Cl)cccc2Cl)cc1,-0.39% (inactive)
6,Brc1cnc2ccccc2c1N1CCCCC1,5.6% (inactive)
7,COc1ccccc1CNS(=O)(=O)c1c(C)[nH]c(C)c1C(=O)N1CCCCC1,0.59% (inactive)
8,COc1ccc(C(=O)NC(=S)NNC(=O)CCc2ccccc2)cc1,108% (active)
9,CSc1ccc(-c2c(C#N)c(N)nc3c2c(C)nn3-c2ccccc2)cc1,8.14% (inactive)
10,O=C(NNC(=S)NC(=O)c1cn(-c2ccccc2)nc1-c1ccccc1)c1ccncc1,118% (active)
11,O=C(NCc1ccccc1)[C@@H]1CCCN1C(=O)[C@@H](NS(=O)(=O)c1ccc(F)cc1F)C1CCCCC1,-0.54% (inactive)
12,CC(=O)N(CC(O)CO)c1c(I)c(C(=O)NCC(O)CO)c(I)c(C(=O)NCC(O)CO)c1I (centres undefined),0.12% (inactive)
13,O=[N+]([O-])c1cc(Cl)cc(/C=N/NC(=S)Nc2cc(S(=O)(=O)N3CCOCC3)ccc2Cl)c1O,0.47% (inactive)
14,Cc1ccc(C)c(CN2CCC(CNC(=O)Nc3ccc(C)c(F)c3)CC2)c1,2.76% (inactive)
15,Cc1ccc2nc(-c3ccc(CN4CCC(n5cc(-c6ccccc6)[nH]c5=O)CC4)cc3)c(-c3ccccc3)nc2c1,1.53% (inactive)
16,O=C1CCC/C=C/C[C@@H](CC(=O)N(CCO)Cc2ccccc2)C(=O)NC[C@H](c2ccccc2)O1,5.38% (inactive)
17,O=C(O)Cn1cnc2c(NCc3ccccc3)ncnc21,2.25% (inactive)
18,CCCCOc1ccc(CON(C(C)=O)C(C)=O)cc1Cl,-2.24% (inactive)
19,Nc1nc2c(ncn2[C@@H]2O[C@H](C(=O)N[C@H](Cc3ccccc3)C(=O)NCC3CCCCC3)[C@@H](O)[C@H]2O)c(=O)[nH]1,2.45% (inactive)
20,S=C(Nc1ccc(Br)cc1)NC1CCN(Cc2ccccc2)CC1,63% (active)
21,Cc1ccc(OCC(=O)Nc2ccc(C(=O)O)cc2NC(=O)COc2ccc(C)c(C)c2)cc1C,3.56% (inactive)

row,SMILES,activation
1,CCCCCCCCN1C(=O)[C@@H](CC(=O)N2CCN(C(=O)OCC)CC2)C[C@@]2(C(=O)OC)C1=C[C@H](C1CCCC1)O[C@@H]2C,-2.04% (inactive)
2,CCOC(=O)c1cc(-c2ccc(Cl)s2)nc2c1c(C)nn2C,12.8% (inactive)
3,C=CCNC(=O)/C=C/c1ccc(C(C)C)cc1,-2.85% (inactive)
4,Cc1ccc(C2(C)NC(=O)N(CC(=O)Nc3ccccc3C(=O)N3CCCCC3)C2=O)cc1 (centres undefined),9.97% (inactive)
5,O=C(COc1ccc(F)cc1Br)NCC1COc2ccccc2O1 (centres undefined),-1.29% (inactive)
6,CC(=O)Nc1ccccc1Sc1ccc2c3c(cccc13)C(=O)N(c1ccc(C)cc1)C2=O,47.3% (active)
7,CC(C)N(Cc1nnc(-c2ccccc2Br)o1)C(=O)c1cc(Cl)nc2ccccc12,4.53% (inactive)
8,C[C@H]1CN([C@@H](C)CO)S(=O)(=O)c2ccc(Br)cc2O[C@H]1CN(C)C(=O)c1cnccn1,1.33% (inactive)
9,C=CCOc1ccc(C(=O)Nc2ccccc2C(=O)N2CCCC2)cc1,-0.26% (inactive)
10,COc1ccc(C2=CN(Cc3ccccc3)C(c3ccc(OC)cc3)CC2=O)cc1 (centres undefined),-1.8% (inactive)
11,CSc1ccc(NC(=O)N2CC(C)OC(C)C2)cc1 (centres undefined),6.32% (inactive)
12,COC(=O)c1cc2c(c3c4cc(F)ccc4n(S(=O)(=O)c4ccccc4)c13)C(=O)N(Cc1ccccc1OC)C2,0.14% (inactive)
13,CCCN1C(=O)c2[nH]nc(-c3ccccc3)c2C1c1ccccc1 (centres undefined),2.41% (inactive)
14,CCOC(=O)Cn1c2c(n(-c3ccc(F)cc3)c1=O)C=C(c1ccccc1)[C@@H](C)C(C(=O)N(C)C1CCCCC1)=C2,-1.16% (inactive)
15,O=c1c2cc(Br)ccc2nc(-c2cccc(Cl)c2)n1O,51.9% (active)
16,S=C(NCCCc1cnc[nH]1)NCCCN(Cc1ccc(Cl)c(Cl)c1)c1ccc(Br)cn1,44.3% (active)
17,C/C(CC(=O)Nc1cccc(C(F)(F)F)c1)=N\NC(=O)C(=O)NCC(C)C,4.66% (inactive)
18,Cc1cc(OCCCC(=O)NCCN2C(=O)S/C(=C\c3cccnc3)C2=O)ccc1Cl,16.7% (inactive)
19,NC(Cc1ccccc1)c1csc(Nc2cc(Oc3ccccc3)ncn2)n1 (centres undefined),69.5% (active)
20,CCCCCOc1ccc(CSC2=NCCN2)cc1[N+](=O)[O-],40.3% (active)
21,CCOC(=O)[C@]12CCCC=C1N(CCC1=CCCCC1)C(=O)[C@H](CC(=O)N1CCOCC1)C2,-0.62% (inactive)

row,SMILES,activation
1,COc1ccc(CC(N)c2csc(NC(=O)Cc3ccccc3)n2)cc1 (centres undefined),56.1% (active)
2,COC(=O)c1c(-c2ccc(OC)cc2)c2c(c3c4ccccc4n(S(=O)(=O)c4ccc(C)cc4)c13)C(=O)N(C)C2,-0.97% (inactive)
3,COC(=O)[C@]12C[C@H](CC(=O)NCc3cccc(C(F)(F)F)c3)C(=O)N(Cc3ccc4c(c3)OCO4)C1=C[C@H](COCc1ccccc1)O[C@@H]2C,1.6% (inactive)
4,Cc1ccccc1S(=O)(=O)Cc1ccc(C(=O)NCCN2CCCCC2C)o1 (centres undefined),8.73% (inactive)
5,Cc1ccc(C2(C)NC(=O)N(CC(=O)N3CC(=O)Nc4ccccc43)C2=O)cc1 (centres undefined),1.06% (inactive)
6,O=C(C[C@@H]1C/C=C\CCC(=O)OC[C@@H]2CCCN2C1=O)NCCO,13.4% (inactive)
7,CCOC(=O)C1=C(O)/C(=C/c2cc(C)n(-c3ccccc3)c2C)N=C1C,8.89% (inactive)
8,CCCn1nc2cc(C(=O)NCc3ccccc3)ccc2c1OCC,3.65% (inactive)
9,CC(=O)N1Cc2cc(C(=O)NCc3cccc(F)c3)nc(-c3cccc(C4=CCCC4)c3)c2[C@H]1CCO,1.95% (inactive)
10,O=C1N[C@@H](c2ccccc2)COC(=O)[C@H](Cc2ccc(F)cc2)C/C=C\C[C@@H]1CC(=O)N(CCO)Cc1ccccc1,18.8% (inactive)
11,O=C(Nc1ccccc1)c1ccc2nsnc2c1,-0.47% (inactive)
12,CCC(C)NC(=O)c1ccc(NC(=O)CC2SC(N3CCCCC3)=NC2=O)cc1 (centres undefined),1.77% (inactive)
13,NC[C@H](Cc1ccccc1)NCCc1cc(C(F)(F)F)cc(C(F)(F)F)c1,47.6% (active)
14,CCc1nn(CCCN2CCN(c3cccc(Cl)c3)CC2)c(=O)n1CCOc1ccccc1,5.08% (inactive) and 3.96% (inactive)
15,CC(NC(=O)c1cc(-c2ccccc2)on1)c1ccccc1 (centres undefined),52% (active)
16,O=C(CN1CCc2ccccc21)NC(c1ccccc1)c1ccccc1,-0.06% (inactive)
17,CCc1ccc(C2=CC(=O)CC(C)(C)C2=O)cc1,-1.42% (inactive)
18,CC(=O)N1C[C@@H](CO)[C@@H](N(C)C(=O)C(C)(C)C)C[C@H]1c1ccccc1Br,3.7% (inactive)
19,CCOC(=O)CC1(NC(=O)c2cc(COc3cncc(Cl)c3)on2)CCCCC1,4.12% (inactive)
20,CCCCNC(=S)N/N=C1\CCCCc2ccccc21,-2.14% (inactive)
21,CCOC(=O)Cc1csc(NC(=O)Nc2ccccc2)n1,51.5% (active)

row,SMILES,activation
1,CCOc1ccccc1NC(=S)NC(=O)CCc1ccccc1,-1.05% (inactive)
2,O=C(NCC1(N2CCCCC2)CCCCC1)c1cccc(S(=O)(=O)Nc2ccccc2Cl)c1,-0.1% (inactive)
3,O=C(OCCN=C1NS(=O)(=O)c2ccccc21)c1cccc([N+](=O)[O-])c1,0.99% (inactive)
4,Clc1cccc2c1C1CC2CCN1Cc1ccccc1 (centres undefined),-1.9% (inactive)
5,CC1CCN(C(=O)CCNC(=O)c2ccccc2)CC1,1.29% (inactive)
6,O=S1(=O)c2ccc(Br)cc2-n2nncc2CN1Cc1cccc(Cl)c1,1.66% (inactive)
7,c1ccc2c(c1)OCC(CNc1ncnc3nc[nH]c13)O2 (centres undefined),225% (active)
8,CC(C)[C@H](NC(=O)N1CCn2c1nc1ccccc12)C(=O)NCCc1ccccc1,38.9% (active)
9,COCCNC(=O)c1cc2c(Br)ccc(Br)c2nc1N,0.74% (inactive)
10,COc1ccc(C(CC(=O)N2CCN(c3ccccc3)CC2)c2c(O)cc(OC)cc2OC)cc1 (centres undefined),2.38% (inactive)
11,Cc1cccc2cc(CN(Cc3nnnn3Cc3ccccc3)C3CCCC3)c(=O)[nH]c12,12% (inactive)
12,Cc1cc(=O)[nH]c(Nc2cccc(Br)c2)n1,26.1% (inactive)
13,COC(=O)C(C(=O)OC)c1ccccc1NS(=O)(=O)c1cccc2ccccc12,-0.61% (inactive)
14,NCCCNC(=S)NCCCN(Cc1ccc(Cl)cc1)c1ccc(Br)cn1,24.3% (inactive)
15,Cc1cc(Br)cn2c(Cc3ccccc3C(F)(F)F)c(-c3ccc(C#N)cc3)nc12,0.31% (inactive)
16,c1ccc2c(c1)C(=NC1CCCCC1)NC2=NC1CCCCC1,83.2% (active)
17,CCC(C)NC(=O)/C=C/c1ccc(S(=O)(=O)NCc2ccco2)cc1 (centres undefined),0.26% (inactive)
18,COc1ccc(C(C(=O)Nc2c(C)cccc2C)N2CCN(c3ccc(C)cc3)CC2)cc1 (centres undefined),5.99% (inactive)
19,Cc1cc(C(=O)NNC(=S)Nc2ccccc2C)cs1,7.69% (inactive)
20,O=C(Nc1cccc(-c2cccc(Cl)c2)c1)C1CCN(C2CCC2)CC1,45.3% (active)
21,COc1ccccc1CNC(=O)c1ccc(CS(=O)(=O)c2ccccc2)o1,11.9% (inactive)

# From PubChem BioAssay AID624467 (The Scripps Research Institute Molecular Screening Center, 2012)
